Results from ChEMBL document CHEMBL1122032, “Dopaminergic activity of substituted 6-chloro-1-phenyl-2,3,4,5-tetrahydro-1H-3-benzazepines” (J Med Chem, 1982).
Blank lines part the entries; values can stand above or below the compound they belong to. The source made the active and inactive calls. The calls are words filed in the database; no cut-off is given here.

Tests used:
Canis familiaris [1] = species: Canis familiaris; test: Renal blood flow was measured in dogs; Highly significant activity; type: functional, organism-based; settings: Canis lupus familiaris; Kidney
Canis familiaris [2] = species: Canis familiaris; test: Renal vascular resistance was calculated as the ratio of the mean arterial blood pressure / mean renal blood flow; Highly significant activity; type: functional, organism-based; settings: Canis lupus familiaris
Canis familiaris [3] = test: Compound was evaluated for determining renal vascular resistance(iv) in dogs; type: functional, Canis lupus familiaris
Summary of the method: (§1)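 Secondary renal screen in anesthetized dogs: cumulative dose-response by infusing drug at progressively increasing rates, 5 min per dose level. RVR ED15 is the average minimum cumulative dose lowering RVR by 15%; maximum effect is the average maximum % fall in RVR. Selectivity ratios are separations between RVR ED15 and doses giving 30% change in iliac vascular resistance, 20% in MABP, 20% in HR.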

Canis familiaris [4] = species: Canis familiaris; test: Compound was evaluated for average maximum percent decrease in renal vascular resistance in dogs; type: functional, Canis lupus familiaris; summary of the method: as §1
Rattus norvegicus [5] = species: Rattus norvegicus; test: Central dopaminergic activity against contralateral rotation(500) in lesioned rats; type: functional
Summary of the method: (§2)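 Rats with substantia nigra lesions scored for contralateral rotation after intraperitoneal dosing (routine), oral dosing for selected compounds, or intracaudal administration for intrinsic activity. RD500 and RD1000 are the minimum doses giving 500 and 1000 turns, respectively, in 2 h.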

Rattus norvegicus [6] = test: Central dopaminergic activity for minimum concentration which produced 500 rotations at the dose of 10 mg/kg (i.p.) in 2 h; I=Inactive; type: functional, organism-based; design: dose 10 mg/kg; summary of the method: as §2
[7] = Selectivity ratio of compound as ED15 relative to heart rate(HR) ED20; type: functional; summary of the method: as §1
[8] = Selectivity ratio of compound as ratio of ED15 relative to mean arterial blood pressure(MABP) ED20; type: functional; summary of the method: as §1
[9] = Selectivity ratio of Compound as ratio of ED15 relative to iliac vascular resistance(IVR) ED30; type: functional; summary of the method: as §1
Canis familiaris [10] = species: Canis familiaris; test: Renal blood flow was measured in dogs; Significant activity; type: functional, organism-based; settings: Canis lupus familiaris; Kidney
Rattus norvegicus [11] = species: Rattus norvegicus; test: Adenylase cyclase activity in rat striatal membranes; type: functional, organism-based, Membrane; settings: Striatum
Rattus norvegicus [12] = species: Rattus norvegicus; test: Central dopaminergic activity against contralateral rotation(500) in lesioned rats(ic); type: functional; summary of the method: as §2
Rattus norvegicus [13] = test: Central dopaminergic activity for minimum concentration which produced 500 rotations(ip) in 2 h; type: functional; summary of the method: as §2
Canis familiaris [14] = species: Canis familiaris; test: Renal vascular resistance was calculated as the ratio of the mean arterial blood pressure / mean renal blood flow; I=Inactive; type: functional, organism-based; settings: Canis lupus familiaris
Rattus norvegicus [15] = test: Central dopaminergic activity for minimum concentration which produced 500 rotations(ip); type: functional; summary of the method: as §2
Canis familiaris [16] = species: Canis familiaris; test: Renal blood flow was measured in dogs; I=Inactive; type: functional, organism-based; settings: Canis lupus familiaris; Kidney
Rattus norvegicus [17] = test: Central dopaminergic activity for minimum concentration which produced 500 rotations at the dose of 2.0 mg/kg (i.p.) in 2 h; type: functional; settings: route intraperitoneal; summary of the method: as §2
Rattus norvegicus [18] = test: Central dopaminergic activity against contralateral rotation(1000) in lesioned rats at the dose of 6.0 mg/kg (p.o.) in 2 h; type: functional; settings: route oral
Summary of the method: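 Oral dosing in rats with substantia nigra lesions, scoring contralateral rotations. RD1000 is the minimum dose producing 1000 turns in 2 h.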

SMILES: CS(=O)(=O)O.Oc1ccc(C2CNCCc3c2cc(O)c(O)c3Cl)cc1 (stereo unspecified) [FENOLDOPAM MESYLATE]
RBF (Canis familiaris [1]): Highly significant activity | RVR (Canis familiaris [2]): Significant activity | RVR ED15 (Canis familiaris [3]): 0.0003 mg/kg | Decrease RVR (Canis familiaris [4]): 59% | RD500 (Rattus norvegicus [5]): 0.5 ug rat-1 | RD500 (Rattus norvegicus [6]): inactive | Ratio [7]: >6072 | Ratio [8]: >6072 | Ratio [9]: > 6070

EC50 (Rattus norvegicus [11]): 600 nM
SMILES: CN1CCc2c(cc(O)c(O)c2Cl)C(c2ccccc2)C1.Cl (stereo unspecified)
RBF (Canis familiaris [10]): Significant activity | RVR (Canis familiaris [2]): Significant activity | RD500 (Rattus norvegicus [12]): 0.32 ug rat-1 | RD500 (Rattus norvegicus [13]): 0.03 mg/kg

SMILES: Cl.Oc1cc2c(c(Cl)c1O)CCN(Cc1ccc(C(F)(F)F)cc1)CC2c1ccccc1 (stereo unspecified)
RBF (Canis familiaris [10]): Significant activity | RVR (Canis familiaris [14]): inactive | RD500 (Rattus norvegicus [15]): 455 turns/2 h

SMILES: Br.CN1CCc2c(cc(O)c(O)c2Cl)C(c2cccc(C(F)(F)F)c2)C1 (stereo unspecified)
RBF (Canis familiaris [16]): inactive | RVR (Canis familiaris [14]): inactive | RD500 (Rattus norvegicus [17]): 594 turns/2 h | RD1000 (Rattus norvegicus [18]): 296 turns/2 h
